Columns and labels:
[1] = folding enthalpy; higher = less favourable; fluorescence melt of hairpins on a sequencing array, two-state fit; settings: sodium 0.088 M
In short: (§1)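 Cy3 fluorescence of library hairpins on a sequenced MiSeq flow cell, with annealed Cy3 and quencher oligos, was imaged in 50 mM Na-HEPES pH 8.0, 25 mM NaCl in 2.5 °C steps up to 60 °C. Signals were normalised to pre-quench Cy3 and to control variants. Melting temperature and folding enthalpy came from bootstrapped two-state fits, inverse-variance combined over four replicates. Fitted temperatures were raised by 9.35 °C to match UV melts.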

[2] = melting temperature; fluorescence melt of hairpins on a sequencing array, two-state fit, raised by 9.35 °C to match UV melts; settings: sodium 0.088 M
In short: as §1

| Sequence | folding enthalpy [1] [kcal/mol] | Tm [2] [°C] |
| --- | --- | --- |
| GTTTCCGAAAGGAAAAAC ((((((....)))..))) | -15.1 | 36.8 |
| GTTTCCGAAAGGAAGAAC ((((((....)))..))) | -11.1 | 30.9 |
| GTTTCCGAAAGGAGAAAC ((((((....)))..))) | -16.8 | 32.5 |
| GTTTCCGAAAGGAGTAAC ((((((....)))..))) | -12.6 | 28.8 |
| GTTTCCGAAAGGATTAAC ((((((....)))..))) | -11.6 | 28.6 |
| GTTTCCGGAAACAGAAAC (((((.(....).))))) | -13.2 | 35.1 |
| GTTTCCGGAAACGGAAGC (.(((((....))))).) | -16.7 | 49.3 |
| GTTTCGGGAAACCGAGAC ((.((((....)))).)) | -21.4 | 47.3 |
| GTTTCGGGAAACTGAAAC (((((.(....).))))) | -27.5 | 46.9 |
| GTTTCTGGAAACAGAAAC (((((((....))))))) | -43.3 | 55.1 |
| GTTTCTGGAAACAGAAGC (.(((((....))))).) | -26.3 | 39.5 |
| GTTTCTGGAAACAGAGAC ((.((((....)))).)) | -26.9 | 37.2 |
| GTTTGACGAAAGTCCAAC (((.(((....))).))) | -20.6 | 40.5 |
| GTTTGACGAAAGTCTAAC (((.(((....))).))) | -25 | 47.7 |
| GTTTGAGGAAACTTGAAC (((..((....))..))) | -17.3 | 33.1 |
| GTTTGCCCGAAAGGGAAC (((..(((....)))))) | -11.3 | 32.5 |
| GTTTGCGAAAGCAAAAC ((((((....))).))) | -17.4 | 52.6 |
| GTTTGCGAAAGCAAGAAC ((((((....)))..))) | -10 | 36.7 |
| GTTTGCGAAAGCATAAC ((((((....))).))) | -17.3 | 43 |

| Sequence | folding enthalpy [1] [kcal/mol] | Tm [2] [°C] |
| --- | --- | --- |
| GTTTGCGGAAACGTAGAC ((.(.((....)).).)) | -20.5 | 30.7 |
| GTTTGCTCGAAAGAGAAC (((..(((....)))))) | -14.7 | 27 |
| GTTTGGCGAAAGCCGAAC (((.(((....))).))) | -20.6 | 58.8 |
| GTTTGGGGAAACCCAAAC (((((((....))))))) | -42.3 | 59 |
| GTTTGGGGAAACCCAAGC (.(((((....))))).) | -21.9 | 43.5 |
| GTTTGGTCGAAAGACAAC (((..(((....)))))) | -13.2 | 31.4 |
| GTTTGTACGAAAGTAAAC (((..(((....)))))) | -24.3 | 32.8 |
| GTTTGTCCGAAAGGAAAC (((..(((....)))))) | -18.9 | 35.9 |
| GTTTGTGCGAAAGCAAAC (((..(((....)))))) | -18.2 | 41.5 |
| GTTTGTGGAAACACAGAC ((.((((....)))).)) | -23.6 | 43.9 |
| GTTTTACGAAAGTATAAC (((.(((....))).))) | -23.9 | 37.5 |
| GTTTTAGAAATAAAAC ((((((....)))))) | -22.3 | 36.7 |
| GTTTTAGGAAACTAAAGC (.(((((....))))).) | -15 | 31.5 |
| GTTTTCCGAAAGGAAAC (((.(((....)))))) | -13.6 | 47.8 |
| GTTTTCGGAAACGAAAAC (((((((....))))))) | -42.6 | 58.5 |
| GTTTTCGGAAACGAGAAC (((.(((....))).))) | -27.4 | 41.6 |
| GTTTTGCGAAAGCACAAC (((.(((....))).))) | -28.1 | 44.2 |
| GTTTTGGGAAACTAAGAC ((.((.(....).)).)) | -9.09 | 29 |

— the array DNA melting data of Ke et al. (doi:10.1101/2024.01.08.574731)
